# Test results: ChEMBL document CHEMBL3868591, “Melokhanines A-J, Bioactive Monoterpenoid Indole Alkaloids with Diverse Skeletons from Melodinus khasianus” (J Nat Prod, 2016)
# Tests used:
# Enterococcus faecalis = assay: Antibacterial activity against Enterococcus faecalis ATCC 10541 after 24 hrs by broth microdilution method; format: functional
# In short: (§1)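 MIC determined by broth microdilution, three independent replicates. Strains used were P. aeruginosa ATCC 27853, E. faecalis ATCC 10541, E. coli ATCC 11775, S. aureus […] and K. pneumoniae ATCC 13883. Cefotaxime served as positive control.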
# Pseudomonas aeruginosa = assay: Antibacterial activity against Pseudomonas aeruginosa ATCC 27853 after 24 hrs by broth microdilution method; format: functional; in short: as §1
# Klebsiella pneumoniae = assay: Antibacterial activity against Klebsiella pneumoniae ATCC 13883 after 24 hrs by broth microdilution method; format: functional; in short: as §1
# Escherichia coli = assay: Antibacterial activity against Escherichia coli ATCC 11775 after 24 hrs by broth microdilution method; format: functional; in short: as §1
# Staphylococcus aureus = assay: Antibacterial activity against Staphylococcus aureus […] after 24 hrs by broth microdilution method; format: functional; in short: as §1
# [1] = Cytotoxicity against human MCF7 cells after 48 hrs by MTT assay; format: functional, cell-based; conditions: MCF7, 48 h
# In short: (§2)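 MTT read-out. Each cell line was exposed in triplicate to a range of concentrations for 48 h, with cisplatin as positive control.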
# [2] = Cytotoxicity against human HL60 cells after 48 hrs by MTT assay; format: functional, cell-based; conditions: HL-60, 48 h; in short: as §2
# [3] = Cytotoxicity against human SW480 cells after 48 hrs by MTT assay; format: functional, cell-based; conditions: SW480, 48 h; in short: as §2
# [4] = Cytotoxicity against human A549 cells after 48 hrs by MTT assay; format: functional, cell-based; conditions: A549, 48 h; in short: as §2
# [5] = Cytotoxicity against human SMMC7721 cells after 48 hrs by MTT assay; format: functional, cell-based; conditions: SMMC-7721, 48 h; in short: as §2
# [6] = Antifungal activity against Trichophyton terrestre after 48 hrs by broth microdilution method; format: functional
# In short: (§3)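 Dermatophyte MICs obtained by broth microdilution in three independent replicates, with griseofulvin as positive control.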
# Nannizzia gypsea = assay: Antifungal activity against Microsporum gypseum CBS 118893 after 48 hrs by broth microdilution method; format: functional; conditions: CBS 118893, 48 h; in short: as §3
# Microsporum canis = assay: Antifungal activity against Microsporum canis CBS 113480 after 48 hrs by broth microdilution method; format: functional; conditions: CBS 113480, 48 h; in short: as §3
# [7] = Antifungal activity against Trichophyton mentagrophytes ATCC 4439 after 48 hrs by broth microdilution method; format: functional; in short: as §3
# [8] = Antifungal activity against Microsporum ferrugineum CBS 457.80 after 48 hrs by broth microdilution method; format: functional; in short: as §3
# [9] = Antifungal activity against Trichophyton ajelloi E1501 after 48 hrs by broth microdilution method; format: functional; conditions: Arthroderma uncinatum; in short: as §3
# [10] = Antifungal activity against Epidermophyton floccosum CBS 566.94 after 48 hrs by broth microdilution method; format: functional; in short: as §3
# [11] = DSM 30083 = JCM 1649 = ATCC 11775, 24 h
Compound,"MIC (Enterococcus faecalis; ATCC 10541, 24 h) [µM]","MIC (Pseudomonas aeruginosa; ATCC 27853, 24 h) [µM]","MIC (Klebsiella pneumoniae; ATCC 13883, 24 h) [µM]",MIC (Escherichia coli; [11]) [µM],MIC (Staphylococcus aureus) [µM],IC50 [1] [µM],IC50 [2] [µM],IC50 [3] [µM],IC50 [4] [µM],IC50 [5] [µM],also measured
CC[C@@]12CCCN3CC[C@@]4(O)c5ccccc5N(C(=O)CC1)[C@]324,> 150,2,> 150,> 150,> 150,,,,,,
CC[C@]12CCCn3c(C=O)cc(c31)-c1ccccc1NC(=O)CC2 [RHAZINAL],19,2,77,> 150,> 150,,,,,,
CC[C@@H]1CN2CC[C@]34c5ccccc5-n5c3c(cc(C(=O)O)c5=O)[C@H]1C[C@H]24 [MELODININE C],> 150,4,69,> 150,> 150,,,,,,
CCO[C@@H]1C[C@@]2(CC)CCCN3CC[C@]4(C(=O)c5ccccc5N14)[C@H]32,147,4,> 150,147,> 150,> 40,> 40,> 40,> 40,> 40,
CC[C@]12CCCN(CC[C@]3(O)C(=O)Nc4ccccc43)[C@H]1OCC2,75,19,150,19,75,> 40,> 40,> 40,> 40,> 40,MIC [6]: > 150 µM; MIC (Nannizzia gypsea): 150 µM; MIC (Microsporum canis): 38 µM; MIC [7]: 150 µM; MIC [8]: 75 µM; MIC [9]: 150 µM; MIC [10]: 150 µM
CC[C@@H]1CN2CC[C@]34c5ccccc5-n5c3c(cc(C(N)=O)c5=O)[C@H]1C[C@H]24 [LEUCONICINE A],> 150,2,69,> 150,> 150,,,,,,
RAUWOLFIA SERPENTINA,,,,,> 150,,,,,,MIC (Enterococcus faecalis): 71 µM; MIC (Pseudomonas aeruginosa): 4 µM; MIC (Klebsiella pneumoniae): > 150 µM; MIC (Escherichia coli; DSM 30083 = JCM 1649 = ATCC 11775): 142 µM
CC[C@@]12CCCN3CC[C@@H](c4ccccc4NC(=O)CC1)[C@]32O,39,5,> 150,> 150,> 150,> 40,> 40,> 40,> 40,> 40,
COC1=CC(=O)C[C@@H](C)[C@]12Oc1c(Cl)c(OC)cc(OC)c1C2=O [GRISEOFULVIN],,,,,,,,,,,MIC [6]: 35 µM; MIC (Nannizzia gypsea): 9 µM; MIC (Microsporum canis): 18 µM; MIC [7]: 18 µM; MIC [8]: 35 µM; MIC [9]: 71 µM; MIC [10]: 9 µM
CC[C@@]12CCCN3CC[C@]4(C(=O)c5ccccc5N4[C@H](OC)C1)[C@H]32,5,5,> 150,150,> 150,> 40,> 40,> 40,> 40,> 40,
CC[C@@]12CCCN3CC[C@]4(C(=O)c5ccccc5N4[C@@H](O)[C@H]1O)[C@H]32,75,19,150,150,> 150,> 40,> 40,> 40,> 40,> 40,
CC[C@@]12CCCN3CCc4c(n(c5ccccc45)C(=O)C1)[C@H]32,2,5,> 150,85,> 150,,,,,,
CC[C@]12C=Cn3c4c(c5ccccc53)CCN(CCC1)[C@@H]42,22,22,> 150,> 150,> 150,,,,,,
CO[C@H]1CCN2CCc3c([nH]c4ccccc34)[C@@]3(C(=O)O)CCC=C1[C@H]23,71,4,> 150,71,> 150,> 40,> 40,> 40,> 40,> 40,
C/C=C1/CN2CCc3c([nH]c4ccccc34)[C@@H]2C[C@@H]1[C@H](CO)C(=O)OC,18,2,> 150,> 150,> 150,,,,,,
CC[C@@]12CCCN3CC[C@]4(C(=O)c5ccccc5N4[C@@H](OC)C1)[C@H]32,150,19,> 150,75,> 150,> 40,> 40,> 40,> 40,> 40,
CCC1=CN2CC[C@]34c5ccccc5-n5c3c(cc(C(=O)OC)c5=O)[C@H]1C[C@H]24,66,2,133,66,> 150,,,,,,
CC[C@]12C=CN3c4ccccc4C(=O)[C@]34CCN(CCC1)[C@H]24,42,2,> 150,> 150,> 150,> 40,> 40,> 40,> 40,> 40,
CO/N=C(\C(=O)N[C@@H]1C(=O)N2C(C(=O)O)=C(COC(C)=O)CS[C@H]12)c1csc(N)n1 [CEFOTAXIME],0.4,0.4,1.7,1.7,0.4,,,,,,
CC[C@@]12CCCN3C(=O)C[C@H]4c5cc(O)ccc5N(C(=O)CC1)C432 (some centres undefined),19,19,> 150,76,19,,,,,,
CC[C@@]12CCCN3C(=O)C=C(c4ccccc4NC(=O)CC1)[C@]32O,2,5,> 150,> 150,> 150,,,,,,
CC[C@@]12CCCN3CC[C@]4(C(=O)c5ccccc5N4C(=O)C1)[C@H]32,5,2,> 150,> 150,> 150,> 40,> 40,> 40,> 40,> 40,
CC[C@@]12CCCN3CC[C@]4(C(=O)c5ccccc5N4[C@@H](OC)[C@H]1O)[C@H]32,73,18,> 150,73,> 150,> 40,> 40,> 40,> 40,> 40,
